Results of several laboratories.
Each line is one published result; the experiments were not run side by side.

Compound	assay	system	conditions	measurement	value
N=c1c2c(-c3ccccc3)c(-c3ccccc3)n(Cc3ccccc3)c2ncn1[C@H]1CC[C@H](O)CC1	metabolic stability	monkey, hepatocytes	1 µM, 4 h	compound remaining	119%
O=C(NCCCCCn1ccc2ccc(F)cc21)Oc1ccc(C(=O)O)cc1	HPLC			chromatographic logP	2.8
C[C@]12CC[C@H](n3ccnc3)CC1=CC[C@@H]1[C@@H]2CC[C@]2(C)C(n3cnc4ccccc43)=CC[C@@H]12.Cl		male CD-1 mouse, plasma	intravenous, 1 mg/kg	half-life	17.1 h
N#Cc1ccccc1OC(=O)NCCCCCn1ccc2ccc(F)cc21	HPLC			chromatographic logP	3.9
CC[C@H]1CN2CC[C@H]1C[C@H]2[C@H](O)c1ccnc2ccc(OC)cc12		water		logP	3.07
O=C(NCCCCCn1ccc2ccc(F)cc21)Oc1cccc2[nH]ccc12	HPLC			chromatographic logP	3.5
CCCCCCCC/C=C\CCCCCCCC(=O)OC[C@](C)(O)C[C@@H]1NC(=O)[C@@H]2Cc3c([nH]c4ccccc34)SC[C@H](NC(=O)[C@@H]([C@H](C)O)NC(=O)[C@H](C)NC1=O)C(=O)N1C[C@@H](O)C[C@H]1C(=O)N[C@@H](C)C(=O)N2				logP	1.7
Cc1cc(C)nc(Nc2ncc(C(=O)NCCc3c(C)[nH]c4ccccc34)cn2)c1	metabolic stability	cynomolgus monkey, hepatocytes	1 µM	half-life	0.267 h
CC(C)[C@H]1C(=O)N[C@@H](CCCN=C(N)N)C(=O)NCC(=O)N[C@@H](CC(=O)O)C(=O)N[C@H](Cc2ccccc2)C(=O)N1C				logP	-2
CN[C@H](CC(C)C)C(=O)N[C@H]1C(=O)N[C@@H](CC(N)=O)C(=O)N[C@H]2C(=O)NC3C(=O)N[C@H](C(=O)N[C@H](C(=O)NCCC[N+](C)(C)C)c4cc(O)cc(O)c4-c4cc3ccc4O)[C@H](O)c3ccc(c(Cl)c3)Oc3cc2cc(c3OC2OC(CO)C(O)[C@H](O)[C@@H]2O[C@H]2CC(C)(NCc3ccc(-c4ccc(Cl)cc4)cc3)[C@H](O)[C@H](C)O2)Oc2ccc(cc2Cl)[C@H]1O (some centres unmarked)		mouse, plasma	intravenous, 10 mg/kg	half-life	7 h
O=C(O)c1cccc(OC(=O)N2CCC(CCn3ccc4ccc(F)cc43)CC2)c1	HPLC			chromatographic logP	3.6
C[C@]12CC[C@H](O)CC1=CC[C@@H]1[C@@H]2CC[C@]2(C)C(n3cnc4ccccc43)=CC[C@@H]12.Cl		mouse, plasma	oral, 10 mg/kg	half-life	5.16 h
Cc1ccncc1OC(=O)NCCCCCn1ccc2ccc(F)cc21	HPLC			chromatographic logP	2.7
C=C[C@H]1CN2CC[C@H]1C[C@H]2[C@H](O)c1ccnc2ccccc12		water		logP	2.68
C[C@H]1COCCN1c1nc(NCc2cccnc2C(F)(F)F)c2cccnc2n1	metabolic stability	dog, hepatocytes		hepatocyte CLint	10 µL/min/10⁶ cells
Nc1nc(-c2ccccc2)nc2[nH]nc(Nc3ccc(C(F)(F)F)cc3)c12		mouse, plasma	oral, 100 mg/kg, 30 min	concentration	418 ng/mL
NCC(=O)Nc1ccc(-n2nc(C(F)(F)F)cc2-c2ccc3c(ccc4ccccc43)c2)cc1		mouse, plasma	oral, 80 mg/kg	half-life	22 h
